From article PMC6857568 (Molecular Biology of the Cell, 2019)

Columns and labels:
[1] = molecular target: Atto647N-labeled microtubules of pig brain tubulin (pig) (UniProt Q2XVP4); assay: TIRF microscopy binding assay
[2] = system: dynamic Alexa 647–labeled microtubules; assay: Bundling of dynamic microtubules; type: biochemical, pig; details: 50 or 100 nM starPEG-(KA7)4-TAMRA; 50 nM starPEG-(DA7)4-TAMRA; 35°C
Summary of the method: (§1)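 Dynamic assay: biotinylated GMP-CPP pig tubulin seeds were bound to anti-biotin antibody, then given 14 µM Alexa 647 tubulin with 1 mM GTP, methylcellulose, casein and oxygen scavenger in PIPES pH 6.8. Peptide was present at the stated concentrations, at 35°C for up to 30 min. Dual-color time-lapse was one frame per 3 s; kymographs were analyzed manually.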

[3] = system: depolymerizing microtubule plus ends / intersecting microtubules; assay: Outcome of depolymerizing plus end crossing an intersecting microtubule; type: biochemical, pig; details: for pulling events (in words): 50 or 100 nM (starPEG-(KA7)4-TAMRA); for pick-up of tubulin aggregates tracking depolymerizing plus ends: dynamic microtubule assay
Summary of the method: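 Peptide was present in the dynamic-seed assay (14 µM Alexa 647 tubulin, GTP, 35°C). Dual-color time-lapse ran at one frame per 3 s. Peptide intensity at a crossing was the background-corrected integrated intensity of a five-pixel circle, taken in the frame where the depolymerizing plus end crossed the intersecting microtubule. Multiple-peak Gaussian fitting was used.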

[4] = system: taxol-stabilized Atto647N-labeled microtubules; assay: Microtubule-binding by TIRF microscopy on taxol-stabilized microtubules; parameters: species or system pig
[5] = system: dynamic Alexa 647–labeled microtubules; assay: Microtubule dynamics; type: biochemical, pig; details: vs MOCK
[6] = system: Alexa 647–labeled tubulin; assay: Spontaneous microtubule nucleation assay; type: biochemical, pig; details: 100 nM, 5 min, 35°C; for microtubules nucleated de novo: ± SD, MOCK 0.6 ± 0.4
[7] = system: taxol-stabilized ATTO 647N-labeled microtubules; assay: Single-molecule diffusion and track-switching on the microtubule lattice; type: binding, pig
Summary of the method: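 Peptide at 1 nM was imaged on taxol microtubules at 25°C in BRB80. Recordings were 5-min continuous streams at 100-ms exposure (532 nm). Single molecules were tracked automatically (minimum 5 frames, maximum 3-frame break) and checked against kymographs. D came from MSD linear regression and from a covariance-based estimator weighted by trajectory length.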

[8] = system: subtilisin-treated GMP-CPP/taxol double-stabilized microtubules; assay: Binding to subtilisin-treated; parameters: species or system pig; details: C-termini removed
Summary of the method: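 GMP-CPP microtubules were digested with 200 µg/ml subtilisin A in BRB80 plus 10 µM taxol for 1 h at 30°C, then stopped with 10 mM PMSF. Digestion was checked by SDS-PAGE. Brightly labeled (1:4) digested and dimly labeled (1:20) undigested microtubules shared one channel. Peptide binding was imaged by TIRF at 25°C in the stabilized-microtubule buffer.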

[9] = system: rat kinesin-1 (rKin430-GFP); assay: Kinesin-1 stepping; type: biochemical; details: 5 and 25 nM
Summary of the method: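 GFP-tagged truncated rat kinesin-1 (1–430) ran on antibody-bound taxol microtubules with 1 mM ATP and peptide, at 25°C. Movies were 5 min at 100-ms exposure (488 nm), with a peptide snapshot beforehand. Landing rate, velocity, dwell time and run length were scored manually from kymographs. Gaussian and log-normal fits were applied; half-maxima of cumulative plots were reported.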

[10] = system: overlaps of taxol-stabilized microtubules; assay: Accumulation in overlaps of taxol-stabilized microtubules; type: binding, pig
[11] = system: dynamic Alexa 647–labeled microtubules; assay: Tracking of microtubule ends on dynamic microtubules; type: biochemical, pig
Summary of the method: as §1

[12] = system: depolymerizing microtubule plus ends / intersecting microtubules; assay: Bending forces of pulled microtubules during pulling events; type: biochemical, pig; details: beam equation, deflection angle ≤30°, corrected force, mean ± SD, N = 11
[13] = average, n = 19 tracking events, 35°C

starPEG-(KA7)4-TAMRA (designed binder)
Kd [1]: 30 nM | concentration at which saturation is reached [1]: 200 nM

starPEG-(DA7)4-TAMRA
microtubule bundling [2]: not in the presence of 50 nM starPEG-(DA7)4-TAMRA | pulling events (in words) [3]: none | pick-up of tubulin aggregates tracking depolymerizing plus ends [3]: not evident | microtubule binding ([4]; high nanomolar concentrations (i.e., >250 nM), charge-inverted control): does not show any microtubule binding | effect on microtubule dynamics (in words) ([5]; 50 nM): do not change microtubule dynamics compared with MOCK control | microtubules nucleated de novo [6]: 0.8 ± 1.0 MT per minute and field of view

starPEG-(KA7)4-TAMRA
diffusion coefficient (overall) ([7]; 25°C, BRB80): ~0.3 µm^2s^–1 | diffusion coefficient D (MSD) ([7]; mean square displacement, linear regression, mean ± SEM, N = 998, 1 nM, 25°C, BRB80): 0.33 ± 0.04 µm^2s^–1 | track-switching at microtubule intersections ([7]; single molecules, taxol-stabilized microtubules): able to switch their microtubule track at microtubule–microtubule intersections | effect of subtilisin protease treatment on microtubule binding [8]: completely abolishes microtubule binding | effect on kinesin-1 dwell time (in words) [9]: does not significantly affect the motor’s average dwell time | effect on kinesin-1 landing rate (in words) [9]: significantly decreases the landing rate of kinesin-1 in a concentration-dependent manner | effect on kinesin-1 run length (in words) [9]: nor the average motor run length | effect on kinesin-1 velocity (in words) [9]: slightly increased | accumulation in microtubule overlaps (in words) ([10]; low density (5 nM)): preferentially binds to or accumulates in overlaps of taxol-stabilized microtubules | accumulation in microtubule overlaps (in words) ([10]; near a half-saturating concentration (25 nM)): this effect is lost | microtubule bundling [2]: pronounced microtubule bundling | pulling events (in words) [3]: frequent pulling events | pick-up of tubulin aggregates tracking depolymerizing plus ends [3]: eventually picked up surface-associated tubulin aggregates that started to diffuse along the microtubule lattice and tracked depolymerizing plus ends | saturation of microtubule binding ([4]; taxol-stabilized microtubules, BRB80, 25°C): ~200 nM | tracking of growing microtubule plus end ([11]; after rescue event): unable to track the growing microtubule plus end | microtubule shortening during tracked depolymerization events [11, 13]: ~60% | microtubule-bound intensity lost during one depolymerization event [11, 13]: ~30% | minus-end tracking ([11]; dynamic microtubules): could not observe any minus-end-tracking event | concentration on remaining microtubule lattice by end-tracking ([11]; normalized intensity / normalized length): about twofold | effect on rescue frequency (in words) ([5]; 50 and 100 nM): 100 nM but not 50 nM starPEG-(KA7)4-TAMRA significantly reduces the rescue frequency | effect on growth velocity (in words) ([5]; 50 or 100 nM): increases the growth velocity significantly | microtubule nucleation (in words) [6]: robust nucleation is evident | microtubules nucleated de novo [6]: 9 ± 2.5 MT per minute and field of view | bending force during pulling events (mean) [12]: 4.2 ± 2.7 pN
